Measurements from ChEMBL document CHEMBL1123243, “Studies on prodrugs. 5. Synthesis and antimicrobial activity of N-(oxoalkyl)norfloxacin derivatives” (J Med Chem, 1986).

Tests used:
Pseudomonas aeruginosa = test: Compound was tested for antimicrobial activity against Pseudomonas aeruginosa PAO1; format: functional
Outline: (§1)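 Agar dilution on Mueller-Hinton agar with serial 2-fold dilutions; plate concentrations 0.006 to 100 µg/mL. Inoculum about 10^6 cfu/mL. Plates incubated at 37 °C for 18 h. MIC is the lowest concentration preventing visible growth.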

Serratia marcescens = test: Compound was tested for antimicrobial activity against Serratia marcescens 16; format: functional; outline: as §1
Mus musculus [1] = test: Serum concentration in mice, after oral administration at a dose of 100 mg/kg p.o. at 5 hr; format: functional, organism-based; set-up: dose 100 mg/kg
Mus musculus [2] = test: Serum concentration in mice, after oral administration at a dose of 50 mg/kg p.o. at 2 hr; format: functional, organism-based; set-up: dose 50 mg/kg
Mus musculus [3] = test: Serum concentration in mice, after oral administration at a dose of 100 mg/kg p.o. at 0.5 h; format: functional, organism-based; set-up: dose 100 mg/kg
Outline: (§2)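 Mice were given compound orally as a suspension in 0.5% sodium carboxymethyl cellulose at 100 mg/kg (NFLX-equivalent dose). Animals were killed by bleeding at 0.5, 1.0, 2.0 and 4.0 h. Serum norfloxacin and parent compound were measured by HPLC.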

[4] = Lethal dose was measured in rat after oral administration; format: toxicity, organism-based; conditions: in vivo
Outline: (§3)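 Each compound was suspended in 0.5% cmc and given by the stated route. Deaths were counted within 1 week, and LD50 was calculated by the method of Weil.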

Escherichia coli [5] = test: Compound was tested for antimicrobial activity against Escherichia coli KC-14; format: functional; outline: as §1
Escherichia coli [6] = test: Compound was tested for antimicrobial activity in mice infected with Escherichia coli KC-14 after peroral administration; format: functional; conditions: po
Outline: (§4)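 Male ddy mice (20 ± 2 g), groups of 10, were infected ip with 0.5 mL of bacteria at 10 or 100 times the 50% lethal dose. Compound was suspended in 0.5% sodium carboxymethyl cellulose and given orally 1 h postinfection. Survival was scored after 1 week.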

Mus musculus [7] = test: Compound was tested for antimicrobial activity in mice infected with Staphylococcus aureus smith, po; format: functional; outline: as §4
Bacillus subtilis = test: Compound was tested for antimicrobial activity against Bacillus subtilis ATCC 6633; format: functional; outline: as §1
Proteus vulgaris = test: Compound was tested for antimicrobial activity against Proteus vulgaris OX-19; format: functional; outline: as §1
Mus musculus [8] = test: Serum concentration in mice, after oral administration at a dose of 100 mg/kg p.o. at 1 hr; format: functional, organism-based; set-up: dose 100 mg/kg; outline: as §2
Mus musculus [9] = test: Compound was tested for antimicrobial activity in mice infected with Pseudomonas aeruginosa E2,po; format: functional
Outline: (§5)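 Male ddy mice (20 ± 2 g, groups of 10) received an intraperitoneal inoculum of 0.5 mL bacterial dilution at 10 or 100 times the 50% lethal dose. Compound was suspended in 0.5% sodium carboxymethyl cellulose and given orally 1 h postinfection.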

Mus musculus [10] = test: (§6) Serum concentration in mice, after oral administration at a dose of 100 mg/kg p.o. at 2 hr; format: functional, organism-based; set-up: dose 100 mg/kg
Outline: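 Compound was suspended in 0.5% sodium carboxymethyl cellulose and given orally to mice at 100 mg/kg, as a dose equivalent to 100 mg/kg NFLX. Mice were killed by bleeding at 0.5, 1.0, 2.0 and 4.0 h. Serum NFLX and parent compound were each measured by HPLC.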

Staphylococcus aureus = test: Compound was tested for antimicrobial activity against Staphylococcus aureus FDA207PJC-1; format: functional; set-up: unit: µg/mL; outline: as §1
[11] = Lethal dose was measured in rat after iv administration; format: toxicity, organism-based; conditions: in vivo; outline: as §3
Klebsiella pneumoniae = test: Compound was tested for antimicrobial activity against Klebsiella pneumonia IFO3512; format: functional; outline: as §1
Mus musculus [12] = test: Compound was tested for antimicrobial activity in mice infected with Staphylococcus aureus smith. po; format: functional; outline: as §5
[13] = Compound was evaluated for area under curve doses in […] at 100 mg/kg po; format: functional, organism-based; set-up: dose 100 mg/kg
Mus musculus [14] = test: as §6; format: functional, organism-based; set-up: dose 100 mg/kg; outline: as §2; remark: listed apart in the source
Mus musculus [15] = test: Serum Levels in mice, after oral administration at a dose of 100 mg/kg p.o. at 5 hr; format: functional, organism-based; set-up: dose 100 mg/kg
Mus musculus [16] = test: Serum Levels in mice, after oral administration at a dose of 100 mg/kg p.o. at 1 hr; format: functional, organism-based; set-up: dose 100 mg/kg; outline: as §2
Mus musculus [17] = test: Serum Levels in mice, after oral administration at a dose of 100 mg/kg p.o. at 2 hr; format: functional, organism-based; set-up: dose 100 mg/kg; outline: as §2
Mus musculus [18] = test: Compound was tested for antimicrobial activity in mice infected with Escherichia coli KC-14, po; format: functional; outline: as §4
Mus musculus [19] = test: Serum Levels in mice, after oral administration at a dose of 100 mg/kg p.o. at 0.5 h; format: functional, organism-based; set-up: dose 100 mg/kg; outline: as §2

Row | SMILES | Activity (Pseudomonas aeruginosa) | Activity (Serratia marcescens) | Serum concentration (Mus musculus [1]) [µg/mL] | Serum concentration (Mus musculus [3]) [µg/mL] | Activity (Escherichia coli [5]) | ED50 (Escherichia coli [6]) [mg/kg] | Activity (Bacillus subtilis) | Activity (Proteus vulgaris) | Serum concentration (Mus musculus [8]) [µg/mL] | Serum concentration (Mus musculus [10]) [µg/mL] | Activity (Staphylococcus aureus) | Activity (Klebsiella pneumoniae) | further results
1 | CCn1cc(C(=O)O)c(=O)c2cc(F)c(N3CCN(CC(C)=O)CC3)cc21 | 6.25 | 6.25 | 0.46 | 23.6 | 1.56 | 0.95 | 0.39 | 0.78 | 7.29 | 2.69 | 0.39 | 0.2 | Serum concentration (Mus musculus [2]): 8.88 µg/mL; LD50 [4]: > 4000 mg/kg; ED50 (Mus musculus [7]): 12.6 mg/kg; ED50 (Mus musculus [9]): 18.5 mg/kg; LD50 [11]: 684 mg/kg
2 | CCn1cc(C(=O)O)c(=O)c2cc(F)c(N3CCN(C(C)(C)C(C)=O)CC3)cc21 | 6.25 | 6.25 |  |  | 3.13 | 6.06 | 0.39 | 1.56 |  |  | 0.78 | 0.39 | 
3 | CCn1cc(C(=O)O)c(=O)c2cc(F)c(N3CCN(CC(=O)c4ccccc4)CC3)cc21 | 1.56 | 1.56 |  |  | 0.78 | > 7.5 | 0.78 | 0.39 |  |  | 0.78 | 0.78 | 
4 | CCn1cc(C(=O)O)c(=O)c2cc(F)c(N3CCNCC3)cc21 [NORFLOXACIN] | 0.78 | 0.78 |  |  | 0.39 | 4.38 | 0.39 | 0.2 |  |  | 0.39 | 0.2 | ED50 (Mus musculus [12]): 36.4 mg/kg; ED50 (Mus musculus [9]): 59 mg/kg; LD50 [11]: 314 mg/kg
5 | CCn1cc(C(=O)O)c(=O)c2cc(F)c(N3CCN(CCC(C)=O)CC3)cc21 | 0.78 | 0.78 | 1.18 | 7.06 | 0.78 | 2.34 | 0.39 | 0.2 | 3.55 | 2.22 | 0.78 | 0.2 | AUC [13]: 12.9
6 | CCn1cc(C(=O)O)c(=O)c2cc(F)c(N3CCN(C(C)C(C)=O)CC3)cc21 (stereo not given) | 12.5 | 12.5 |  |  | 3.13 | 3.53 | 0.78 | 1.56 |  |  | 0.78 | 0.78 | 
7 | CCn1cc(C(=O)O)c(=O)c2cc(F)c(N3CCN(CC(C)O)CC3)cc21 (stereo not given) | 6.25 | 3.12 | 2.82 | 19.5 | 0.78 | 3.9 | 0.78 | 0.78 | 20.2 |  | 0.39 | 0.2 | Serum concentration (Mus musculus [2]): 4.48 µg/mL; Serum concentration (Mus musculus [14]): 6.93 µg/mL; Serum level (Mus musculus [15]): 2.21; Serum level (Mus musculus [16]): 27.1; Serum level (Mus musculus [17]): 11.8 µg/mL; ED50 (Mus musculus [18]): 3.5 mg/kg; Serum level (Mus musculus [19]): 13.6 µg/mL
8 | CCn1cc(C(=O)O)c(=O)c2cc(F)c(N3CCN(CC(=O)C(C)(C)C)CC3)cc21 | 50 | <100 | 6.73 | 19.6 | 12.5 | 7.13 | 0.78 | 3.13 | 15.4 | 9.4 | 0.78 | 0.78 | 
